Assay results published in PMC2943143 (Biochemical pharmacology, 2010).
“And” between values parts separate entries of the source, which are not always exact repeats. Identical values can stand only once. “Also recorded” adds a separate entry of the source.

Key:
[1] = molecular target: human pol λ (full-length, residues 1–575) (Homo sapiens, UniProt Q9UGP5); assay: Pol assay, full-length human pol λ; format: biochemical; settings: 100 and 1,000 nM PGG, Fig. 1C
Procedure, shortened: (§1)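 Test compound was dissolved in DMSO and sonicated 30 s. It was preincubated with enzyme (0.05 unit final) in 50 mM Tris-HCl pH 7.5, 1 mM DTT, 50% glycerol and 0.1 mM EDTA at 0 °C for 10 min. This was added to each enzyme's standard reaction mix with poly(dA)/oligo(dT)18 (A/T = 2/1) template-primer and dTTP substrate, then incubated at 37 °C for 60 min. Activity is given as % of inhibitor-free control.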

[2] = molecular target: rice pol λ (Oryza sativa subsp. japonica, UniProt Q67VC8); assay: Pol assay, rice pol λ; format: biochemical; settings: supplemental Fig. S1A
Procedure, shortened: as §1

[3] = system: human PCa PC-3 cells; settings: i.p. injection, every other day, 25 mg/kg, nude mice; cited from earlier work
[4] = system: isolated nuclei; settings: cited from earlier work
[5] = molecular target: Aminopeptidase N; settings: read-out: IC50, Aminopeptidase N; cited from earlier work
[6] = system: rat liver microsomal 5 α-reductase; settings: cited from earlier work
[7] = system: Beta-secretase; settings: cited from earlier work
[8] = molecular target: Xanthine oxidase; settings: read-out: IC50, Xanthine oxidase; cited from earlier work
[9] = molecular target: bovine DNase I (Bos taurus, UniProt P00639); assay: DNase I assay; format: biochemical; settings: highest tested concentration 1 μM, supplemental Fig. S1B
Chain of bovine DNase I (P00639 23-282): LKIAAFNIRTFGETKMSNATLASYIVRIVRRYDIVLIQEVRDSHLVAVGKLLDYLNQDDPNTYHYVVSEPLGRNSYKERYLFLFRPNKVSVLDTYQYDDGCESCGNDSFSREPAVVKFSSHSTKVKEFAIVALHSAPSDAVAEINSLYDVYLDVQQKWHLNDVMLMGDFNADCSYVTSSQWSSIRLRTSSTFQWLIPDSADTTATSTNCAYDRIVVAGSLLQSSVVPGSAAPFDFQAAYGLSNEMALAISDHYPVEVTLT
Procedure, shortened: (§2)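 Topoisomerases I and II were purified from human placenta, and DNase I came from bovine pancreas. Each activity was measured in a standard assay following the supplier's specifications.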

[10] = system: calf primase of pol α; assay: Primase assay; format: biochemical; settings: highest tested concentration 1 μM, supplemental Fig. S1B
[11] = molecular target: T4 polynucleotide kinase (Enterobacteria phage T4, UniProt P06855); assay: T4 polynucleotide kinase assay; format: biochemical; settings: highest tested concentration 1 μM, supplemental Fig. S1B
Chain of T4 polynucleotide kinase (P06855 whole entry): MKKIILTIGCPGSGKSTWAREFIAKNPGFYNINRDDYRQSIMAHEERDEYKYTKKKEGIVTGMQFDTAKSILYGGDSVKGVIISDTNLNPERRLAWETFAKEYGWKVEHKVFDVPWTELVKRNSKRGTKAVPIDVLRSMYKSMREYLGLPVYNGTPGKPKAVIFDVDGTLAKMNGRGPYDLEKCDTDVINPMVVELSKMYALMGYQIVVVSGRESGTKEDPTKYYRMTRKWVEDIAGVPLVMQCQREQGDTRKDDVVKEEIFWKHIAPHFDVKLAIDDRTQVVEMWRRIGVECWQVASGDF

[12] = molecular target: HIV integrase; settings: read-out: IC50, HIV integrase; cited from earlier work
[13] = molecular target: Taq pol (Thermus aquaticus, UniProt P19821); assay: Pol assay, Taq pol; format: biochemical; settings: supplemental Fig. S1A
Procedure, shortened: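 Taq polymerase used poly(dA)/oligo(dT)18 (A/T = 2/1) template-primer and dTTP substrate. Test compound in sonicated DMSO was preincubated with enzyme (0.05 unit final) in 50 mM Tris-HCl pH 7.5, 1 mM DTT, 50% glycerol and 0.1 mM EDTA at 0 °C for 10 min. The mixture was then added to standard reaction mix and incubated at 74 °C for 60 min. Activity is given as % of untreated control.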

[14] = molecular target: human pol η (Homo sapiens, UniProt Q9Y253); assay: Pol assay, human pol η; format: biochemical
Chain of human pol η (Q9Y253 whole entry): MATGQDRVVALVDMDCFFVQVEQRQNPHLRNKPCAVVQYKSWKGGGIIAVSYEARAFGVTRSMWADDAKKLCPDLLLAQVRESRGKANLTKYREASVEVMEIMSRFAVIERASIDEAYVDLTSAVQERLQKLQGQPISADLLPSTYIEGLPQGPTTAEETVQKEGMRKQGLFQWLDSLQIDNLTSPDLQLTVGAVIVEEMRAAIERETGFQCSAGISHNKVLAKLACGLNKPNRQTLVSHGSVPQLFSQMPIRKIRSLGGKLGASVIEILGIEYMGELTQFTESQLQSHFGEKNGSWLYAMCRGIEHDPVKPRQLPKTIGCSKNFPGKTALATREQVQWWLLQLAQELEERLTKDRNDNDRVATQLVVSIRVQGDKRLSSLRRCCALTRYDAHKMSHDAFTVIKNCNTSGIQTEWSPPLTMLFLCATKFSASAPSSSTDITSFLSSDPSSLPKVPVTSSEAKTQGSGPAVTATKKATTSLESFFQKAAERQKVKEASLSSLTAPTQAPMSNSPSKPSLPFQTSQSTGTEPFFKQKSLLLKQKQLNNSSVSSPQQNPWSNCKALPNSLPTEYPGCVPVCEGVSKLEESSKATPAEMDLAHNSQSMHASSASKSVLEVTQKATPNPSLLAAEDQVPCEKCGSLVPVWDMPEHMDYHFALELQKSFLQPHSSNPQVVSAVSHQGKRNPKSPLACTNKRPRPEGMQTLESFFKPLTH
Procedure, shortened: as §1

[15] = molecular target: human pol γ (Homo sapiens, UniProt P54098); assay: Pol assay, human pol γ; format: biochemical; settings: 100 and 1,000 nM PGG, Fig. 1C; compared with B- and Y-family pols
Procedure, shortened: as §1

[16] = molecular target: calf thymus TdT (Bos taurus, UniProt P06526); assay: Pol assay, calf TdT; format: biochemical; settings: 100 and 1,000 nM PGG, Fig. 1C
Chain of calf thymus TdT (P06526 whole entry): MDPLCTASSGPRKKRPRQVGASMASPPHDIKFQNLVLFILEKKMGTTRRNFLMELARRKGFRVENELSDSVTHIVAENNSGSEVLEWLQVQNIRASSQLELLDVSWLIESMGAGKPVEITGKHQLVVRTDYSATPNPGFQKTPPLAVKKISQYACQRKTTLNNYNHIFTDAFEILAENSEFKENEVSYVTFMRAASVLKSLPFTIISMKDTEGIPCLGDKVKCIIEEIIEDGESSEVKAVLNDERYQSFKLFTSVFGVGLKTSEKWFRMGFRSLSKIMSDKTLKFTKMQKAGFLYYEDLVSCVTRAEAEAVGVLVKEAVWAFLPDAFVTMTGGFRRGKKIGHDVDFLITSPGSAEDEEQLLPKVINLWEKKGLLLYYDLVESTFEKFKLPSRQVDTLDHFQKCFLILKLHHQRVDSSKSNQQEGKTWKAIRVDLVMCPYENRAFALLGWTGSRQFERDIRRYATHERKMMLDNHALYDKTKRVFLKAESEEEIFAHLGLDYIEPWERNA
Procedure, shortened: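 TdT was assayed with oligo(dT)18 (3′-OH) primer and dTTP substrate. Test compound in sonicated DMSO was preincubated with 0.05 unit enzyme in 50 mM Tris-HCl pH 7.5, 1 mM DTT, 50% glycerol and 0.1 mM EDTA at 0 °C for 10 min. Reaction ran at 37 °C for 60 min. Remaining activity is expressed relative to no-inhibitor control.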

[17] = molecular target: T7 RNA polymerase (Escherichia phage T7, UniProt P00573); assay: T7 RNA polymerase assay; format: biochemical; settings: highest tested concentration 1 μM, supplemental Fig. S1B
[18] = molecular target: mouse IMP dehydrogenase (type II) (Mus musculus, UniProt P24547); assay: IMP dehydrogenase assay; format: biochemical; settings: highest tested concentration 1 μM, supplemental Fig. S1B
[19] = molecular target: human topoisomerase II (Homo sapiens, UniProt P11388); assay: DNA topoisomerase II assay; format: biochemical; settings: highest tested concentration 1 μM, supplemental Fig. S1B
Procedure, shortened: as §2

[20] = molecular target: HIV-1 reverse transcriptase (Human immunodeficiency virus type 1 group M subtype B, UniProt P04585); assay: HIV-1 reverse transcriptase assay; format: biochemical, Human immunodeficiency virus type-1 (HIV-1); settings: highest tested concentration 1 μM, supplemental Fig. S1B
Procedure, shortened: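 Recombinant HIV-1 reverse transcriptase used poly(rA)/oligo(dT)18 (A/T = 2/1) template-primer and dTTP substrate. Enzyme (0.05 unit) was preincubated with test compound in sonicated DMSO at 0 °C for 10 min in Tris-HCl pH 7.5/DTT/glycerol/EDTA buffer. Reaction ran at 37 °C for 60 min. Activity is given as % of control.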

[21] = molecular target: human telomerase (Homo sapiens, UniProt O14746); assay: Telomerase assay; format: biochemical; settings: highest tested concentration 1 μM, supplemental Fig. S1B
[22] = system: cauliflower pol α; assay: Pol assay, cauliflower pol α; format: biochemical; settings: supplemental Fig. S1A
Procedure, shortened: as §1

[23] = system: H^+, K^+- ATPase; settings: cited from earlier work
[24] = molecular target: human pol ε (Homo sapiens, UniProt Q07864); assay: Pol assay, human pol ε; format: biochemical
Chain of human pol ε (Q07864 whole entry): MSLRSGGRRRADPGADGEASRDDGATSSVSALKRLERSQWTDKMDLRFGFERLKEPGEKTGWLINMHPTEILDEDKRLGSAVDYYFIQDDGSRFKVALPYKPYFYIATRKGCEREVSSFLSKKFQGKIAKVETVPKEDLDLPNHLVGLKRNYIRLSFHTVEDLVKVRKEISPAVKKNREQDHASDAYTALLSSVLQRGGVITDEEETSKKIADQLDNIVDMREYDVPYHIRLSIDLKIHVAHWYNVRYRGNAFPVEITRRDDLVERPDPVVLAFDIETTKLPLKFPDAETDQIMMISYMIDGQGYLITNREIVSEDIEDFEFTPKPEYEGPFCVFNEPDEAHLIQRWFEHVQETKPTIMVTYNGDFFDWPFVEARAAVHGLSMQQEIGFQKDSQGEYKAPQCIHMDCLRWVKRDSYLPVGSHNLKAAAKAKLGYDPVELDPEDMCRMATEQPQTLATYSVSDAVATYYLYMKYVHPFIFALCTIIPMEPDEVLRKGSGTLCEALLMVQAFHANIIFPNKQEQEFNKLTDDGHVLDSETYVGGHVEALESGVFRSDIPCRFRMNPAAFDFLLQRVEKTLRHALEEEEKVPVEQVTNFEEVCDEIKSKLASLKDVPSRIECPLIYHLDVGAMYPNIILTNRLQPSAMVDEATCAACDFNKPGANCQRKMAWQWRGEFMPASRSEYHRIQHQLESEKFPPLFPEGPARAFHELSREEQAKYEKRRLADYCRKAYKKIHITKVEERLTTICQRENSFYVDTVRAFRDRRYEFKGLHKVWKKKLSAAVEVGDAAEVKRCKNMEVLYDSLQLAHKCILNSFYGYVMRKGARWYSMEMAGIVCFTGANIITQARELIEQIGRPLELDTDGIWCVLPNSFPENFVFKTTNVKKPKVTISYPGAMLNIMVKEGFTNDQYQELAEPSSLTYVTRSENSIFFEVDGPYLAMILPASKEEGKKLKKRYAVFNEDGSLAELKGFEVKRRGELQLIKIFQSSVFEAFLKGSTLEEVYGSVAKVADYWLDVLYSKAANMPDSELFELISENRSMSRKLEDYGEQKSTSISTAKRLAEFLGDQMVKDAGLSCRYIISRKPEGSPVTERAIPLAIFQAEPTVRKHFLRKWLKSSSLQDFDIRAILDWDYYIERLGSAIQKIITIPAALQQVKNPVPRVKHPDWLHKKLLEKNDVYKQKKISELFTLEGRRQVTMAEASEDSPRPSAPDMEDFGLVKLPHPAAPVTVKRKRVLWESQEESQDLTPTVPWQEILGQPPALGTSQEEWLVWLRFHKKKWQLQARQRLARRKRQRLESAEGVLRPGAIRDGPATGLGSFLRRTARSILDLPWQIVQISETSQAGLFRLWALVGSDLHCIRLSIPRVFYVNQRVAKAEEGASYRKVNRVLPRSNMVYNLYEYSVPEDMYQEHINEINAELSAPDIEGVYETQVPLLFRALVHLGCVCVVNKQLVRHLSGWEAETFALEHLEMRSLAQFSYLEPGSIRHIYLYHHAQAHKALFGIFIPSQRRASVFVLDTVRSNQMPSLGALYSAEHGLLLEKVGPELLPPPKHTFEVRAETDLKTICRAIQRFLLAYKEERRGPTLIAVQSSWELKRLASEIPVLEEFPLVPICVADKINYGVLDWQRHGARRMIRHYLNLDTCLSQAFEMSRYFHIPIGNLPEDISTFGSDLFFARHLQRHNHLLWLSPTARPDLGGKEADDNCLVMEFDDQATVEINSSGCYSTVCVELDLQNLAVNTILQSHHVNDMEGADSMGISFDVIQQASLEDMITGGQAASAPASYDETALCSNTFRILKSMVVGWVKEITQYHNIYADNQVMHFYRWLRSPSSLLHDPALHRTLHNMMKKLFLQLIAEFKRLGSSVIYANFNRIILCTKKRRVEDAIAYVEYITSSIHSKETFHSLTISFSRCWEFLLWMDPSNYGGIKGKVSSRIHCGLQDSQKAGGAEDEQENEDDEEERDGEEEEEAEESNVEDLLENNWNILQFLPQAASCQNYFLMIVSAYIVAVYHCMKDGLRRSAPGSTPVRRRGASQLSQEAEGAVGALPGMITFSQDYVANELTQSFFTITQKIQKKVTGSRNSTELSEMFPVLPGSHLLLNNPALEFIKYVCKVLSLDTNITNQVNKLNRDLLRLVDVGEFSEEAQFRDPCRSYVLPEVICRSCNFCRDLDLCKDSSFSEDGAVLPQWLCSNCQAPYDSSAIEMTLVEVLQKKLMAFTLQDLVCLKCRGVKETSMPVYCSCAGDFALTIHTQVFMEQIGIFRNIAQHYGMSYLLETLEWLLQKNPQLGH
Procedure, shortened: as §1

Chain of human pol λ (full-length, residues 1–575) (Q9UGP5 whole entry, the tested form may be a part): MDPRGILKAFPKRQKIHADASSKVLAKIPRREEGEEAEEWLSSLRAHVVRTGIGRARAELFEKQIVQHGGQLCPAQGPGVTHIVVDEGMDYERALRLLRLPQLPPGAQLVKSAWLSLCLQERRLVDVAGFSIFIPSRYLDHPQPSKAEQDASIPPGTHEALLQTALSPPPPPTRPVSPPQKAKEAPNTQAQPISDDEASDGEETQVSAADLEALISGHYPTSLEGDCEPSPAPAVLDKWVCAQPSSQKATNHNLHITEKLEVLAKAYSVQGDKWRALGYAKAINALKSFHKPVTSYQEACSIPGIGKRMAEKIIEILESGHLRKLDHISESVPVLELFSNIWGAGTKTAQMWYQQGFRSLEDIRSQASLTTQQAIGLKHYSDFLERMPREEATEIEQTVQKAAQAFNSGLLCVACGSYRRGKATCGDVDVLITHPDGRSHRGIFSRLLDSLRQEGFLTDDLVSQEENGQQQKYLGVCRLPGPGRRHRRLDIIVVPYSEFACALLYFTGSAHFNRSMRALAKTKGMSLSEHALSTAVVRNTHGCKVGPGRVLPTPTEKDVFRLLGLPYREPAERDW

Which “effect on pol λ activity” value [1] does the source give for `O=C(OC[C@H]1O[C@@H](OC(=O)c2cc(O)c(O)c(O)c2)[C@H](OC(=O)c2cc(O)c(O)c(O)c2)[C@@H](OC(=O)c2cc(O)c(O)c(O)c2)[C@@H]1OC(=O)c1cc(O)c(O)c(O)c1)c1cc(O)c(O)c(O)c1` [PGG, 1,2,3,4,6-penta-O-galloyl-β-D-glucose] here?
Its value is “not affected; also recorded: not sensitive”.

And the “effect on rice pol λ activity” value [2]?
The value was “not influenced”.

And the “growth of PC-3 cells inoculated into the tibia” value [3]?
The value was “positive inhibitory efficacy”.

And the “inhibition of DNA replicative synthesis compared with aphidocolin” value [4]?
Its value is “superior efficacy”.

And the IC50 [5]?
Its IC50 is 6.5 µM.

What about the “Mode of Inhibition, 5-alpha-Reductase, NADPH” value [6] of the same compound?
The value was “competitive inhibitor; also recorded: Competitive for NADPH”.

And the “Mode of Inhibition, 5-alpha-Reductase, testosterone” value [6]?
Its value is “non-competitive inhibitor; also recorded: Non-competitive for testosterone”.

What about the IC50 ([6]; read-out: IC50, 5-alpha-Reductase) of the same compound?
Its IC50 is 7.8 µM.

What about the Ki ([6]; read-out: Ki, 5-alpha-Reductase, NADPH, competitive for NADPH) of the same compound?
Its Ki is 0.48 µM.

What about the “Mode of Inhibition, Beta-secretase” value [7] of the same compound?
The value was “Non-competitive for Rh-EVNLDAEFK-Quencher”.

And the IC50 ([7]; read-out: IC50, Beta-secretase)?
Its IC50 is 3.76 µM.

And the Ki ([7]; read-out: Ki, Beta-secretase)?
The Ki was 5.13 µM.

And the IC50 [8]?
Its IC50 is 3.2 µM.

What about the “effect on bovine DNase I activity” value [9] of the same compound?
The value was “did not suppress”.

What about the “effect on calf primase of pol α activity” value [10] of the same compound?
Its value is “did not suppress”.

And the “effect on T4 polynucleotide kinase activity” value [11]?
The value was “did not suppress”.

And the IC50 [12]?
Its IC50 is 13.7 µM.

And the “effect on Taq pol activity” value [13]?
The value was “not influenced”.

And the IC50 [14]?
Its IC50 is 0.03 to 0.045 µM.

And the “effect on pol η activity” value ([14]; 100 and 1,000 nM PGG, Fig. 1C)?
Its value is “significantly inhibit”.

What about the “inhibitory activity on pol γ (family A)” value [15] of the same compound?
The value was “lower”.

What about the “effect on TdT activity” value [16] of the same compound?
Its value is “not affected; also recorded: not sensitive”.

What about the “effect on T7 RNA polymerase activity” value [17] of the same compound?
The value was “did not suppress”.

What about the “effect on mouse IMP dehydrogenase (type II) activity” value [18] of the same compound?
The value was “did not suppress”.

And the “effect on human topoisomerase II activity” value [19]?
Its value is “did not suppress”.

What about the “effect on HIV-1 reverse transcriptase activity” value [20] of the same compound?
The value was “did not suppress”.

And the “effect on human telomerase activity” value [21]?
Its value is “did not suppress”.

What about the “effect on cauliflower pol α activity” value [22] of the same compound?
Its value is “not influenced”.

And the “Mode of Inhibition, H^+, K^+- ATPase” value [23]?
The value was “Non-competitive for K^+”.

And the IC50 ([23]; read-out: IC50, H^+, K^+- ATPase)?
The IC50 was 0.166 µM.

What about the “effect on pol ε activity” value ([24]; 100 and 1,000 nM PGG, Fig. 1C) of the same compound?
Its value is “significantly inhibit”.

What about the IC50 ([24]; IC50, pol ε, range stated for replicative pols (α, δ and ε) together) of the same compound?
The IC50 was < 0.1 µM and 0.013 to 0.066 µM.
